According to ChEMBL document CHEMBL3046667, “Synthesis and herbicidal activity evaluation of novel β-carboline derivatives” (Molecules, 2012):

Experiments:
[1] = system: Brassica rapa subsp. oleifera; experiment: Herbicidal activity against Brassica rapa subsp. oleifera assessed as growth inhibition at 10 ug/ml; type: functional; settings: read-out: GI
In short: (§1)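 Compounds formulated as 10 g/L emulsified concentrates (DMSO solvent, Tween-80 emulsifier), diluted in water and applied to pot-grown plants in a greenhouse (23 ± 1 °C, 60 ± 5% RH, 8 h/day photoperiod). Distilled water and 2,4-D serve as references. Shoot height, root length and fresh weight are measured per cup. Percent inhibition is taken relative to water; mean of three repeats.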

Echinochloa crus-galli [2] = experiment: Herbicidal activity against Echinochloa crus-galli (barnyard grass) assessed as growth inhibition at 100 ug/ml; type: functional; settings: read-out: GI; in short: as §1
[3] = system: Brassica rapa subsp. oleifera; experiment: Herbicidal activity against Brassica rapa subsp. oleifera assessed as growth inhibition at 100 ug/ml; type: functional; settings: read-out: GI; in short: as §1
Echinochloa crus-galli [4] = experiment: Herbicidal activity against Echinochloa crus-galli (barnyard grass) assessed as growth inhibition at 10 ug/ml; type: functional; settings: read-out: GI; in short: as §1
[5] = system: Brassica rapa subsp. oleifera; experiment: Herbicidal activity against Brassica rapa subsp. oleifera; type: functional, organism-based; in short: as §1
Echinochloa crus-galli [6] = experiment: Herbicidal activity against Echinochloa crus-galli (barnyard grass); type: functional, organism-based; in short: as §1

| SMILES | inhibition of growth at 10 µg/mL [1] | inhibition of growth at 100 µg/mL (Echinochloa crus-galli [2]) | inhibition of growth at 100 µg/mL [3] | inhibition of growth at 10 µg/mL (Echinochloa crus-galli [4]) | EC50 [5] | EC50 (Echinochloa crus-galli [6]) |
| --- | --- | --- | --- | --- | --- | --- |
| O=C(N/N=C\c1ccccc1)C1Cc2c([nH]c3ccccc23)CN1 (stereo not drawn) | 3.75% | 15% | 25.3% | 0% | – | – |
| O=C(N/N=C\c1ccc([N+](=O)[O-])cc1)c1cc2c(cn1)[nH]c1ccccc12 | 30.9% | 43.2% | 85.4% | 24.6% | – | – |
| Cc1n[nH]c(Cl)c1/C=N\NC(=O)c1cc2c(cn1)[nH]c1ccccc12 | 32.2% | 28.1% | 90.8% | 6.34% | – | – |
| Cc1nc(C(=O)N/N=C\c2ccccc2)cc2c1[nH]c1ccccc12 | 37.2% | 51.5% | 87% | 21.9% | – | – |
| O=C(N/N=C\c1ccccc1)c1cc2c(cn1)[nH]c1ccccc12 | 18.1% | 35.9% | 55.6% | 11.8% | – | – |
| COc1cc(/C=N\NC(=O)c2cc3c(cn2)[nH]c2ccccc23)ccc1O | 27.4% | 33% | 63.2% | 13.3% | – | – |
| O=C(N/N=C\c1ccc(C(F)(F)F)cc1)c1cc2c([nH]c3ccccc32)c(-c2ccc(Cl)cc2)n1 | 66.9% | 57.9% | 93.7% | 24.1% | – | – |
| COc1cc(/C=N\NC(=O)C2Cc3c([nH]c4ccccc34)CN2)cc(OC)c1OC (stereo not drawn) | 5.28% | 23.8% | 33.5% | 2.51% | – | – |
| O=C(N/N=C\c1ccccc1O)c1cc2c(cn1)[nH]c1ccccc12 | 19.4% | 47.6% | 50.1% | 18.1% | – | – |
| O=C(N/N=C\Nc1ccc(C(F)(F)F)cc1)C1Cc2c([nH]c3ccccc23)CN1 (stereo not drawn) | 0% | 0% | 16.4% | 0% | – | – |
| O=C(N/N=C\c1ccccc1)c1cc2c([nH]c3ccccc32)c(-c2ccccc2)n1 | 62.1% | 73.9% | 100% | 30.4% | 4.83 µM | 4.83 µM |
| O=C(N/N=C\c1ccco1)c1cc2c(cn1)[nH]c1ccccc12 | 2.59% | 0% | 17.9% | 0% | – | – |
| COc1cc(/C=N\NC(=O)c2cc3c(cn2)[nH]c2ccccc23)cc(OC)c1OC | 16.3% | 37.1% | 58.4% | 15.1% | – | – |
| O=C(N/N=C\c1ccc(C(F)(F)F)cc1)c1cc2c([nH]c3ccccc32)c(-c2ccccc2)n1 | 57.9% | 60.3% | 100% | 27.9% | 14.2 µM | 14.2 µM |
| COc1ccc(/C=N\NC(=O)C2Cc3c([nH]c4ccccc34)CN2)cc1 (stereo not drawn) | 8.69% | 8.62% | 37.1% | 0% | – | – |
| COc1cc(OC)c(/C=N\NC(=O)c2cc3c(cn2)[nH]c2ccccc23)c(OC)c1 | 13.8% | 12.6% | 42.7% | 0% | – | – |
| COc1ccc(/C=N\NC(=O)c2cc3c(cn2)[nH]c2ccccc23)cc1 | 24.7% | 29.6% | 71.6% | 17.5% | – | – |
| O=C(N/N=C\c1ccccc1)c1cc2c([nH]c3ccccc32)c(-c2ccc(C(F)(F)F)cc2)n1 | 27.1% | 31.2% | 82.3% | 19.4% | – | – |
| O=C(N/N=C\Nc1ccc(C(F)(F)F)cc1)c1cc2c(cn1)[nH]c1ccccc12 | 7.52% | 0% | 23.7% | 0% | – | – |
| COc1ccc2c(c1)[nH]c1c(C)nccc12 [HARMINE] | 20.2% | 32.5% | 53.7% | 10.8% | – | – |
| O=C(NN=C(c1ccccc1)c1ccccc1)c1cc2c(cn1)[nH]c1ccccc12 | 0% | 0% | 10.5% | 0% | – | – |
| O=C(N/N=C\c1ccc(Cl)cc1)c1cc2c(cn1)[nH]c1ccccc12 | 18% | 0% | 47.3% | 0% | – | – |
| O=C(N/N=C\c1ccc(C(F)(F)F)cc1)c1cc2c([nH]c3ccccc32)c(-c2ccc(C(F)(F)F)cc2)n1 | 35.4% | 35.7% | 76.5% | 9.76% | – | – |
| O=C(O)COc1ccc(Cl)cc1Cl [2,4-DICHLOROPHENOXYACETIC ACID] | – | 100% | 100% | 100% | – | – |
| O=C(N/N=C\c1ccccc1)c1cc2c([nH]c3ccccc32)c(-c2ccc(Cl)cc2)n1 | 67% | 43.7% | 91.7% | 16.7% | – | – |
